Assay results reported in ChEMBL document CHEMBL1136482, “Substituted azoloquinolines and -quinazolines as new potent farnesyl protein transferase inhibitors” (Bioorg Med Chem Lett, 2003).
pIC50: −log10 of the molar value. Activity calls are given as the source filed them. The rule behind the calls is not given here.

Columns and labels:
[1] = molecular target: T1, Protein farnesyltransferase (Homo sapiens, UniProt P49354+P49356); experiment: Inhibition of [3H]FPP incorporation into biotinylated laminB peptide by farnesyl transferase; assay type: protein-complex assay
How it was run: (§1)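 Isolated FPT enzyme assay measuring incorporation of [3H]-farnesylpyrophosphate into biotinylated laminB peptide. IC50 is the concentration giving 50% reduction of incorporation. Some entries are given as percent inhibition at a single concentration.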

[2] = molecular target: T2, Geranylgeranyl transferase type I (Homo sapiens, UniProt P49354+P53609); experiment: Inhibition of Geranylgeranylprotein transferase-I catalyzed incorporation of [3H]GGPP into biotinYRASNRSCAIL peptide; assay type: protein-complex assay
NIH3T3 [3] = experiment: T24H-ras-transformed NIH3T3 cell proliferation; assay type: functional, cell-based, Mus musculus
NIH3T3 [4] = experiment: (§2) In vivo inhibition of T24H-ras NIH3T3 tumor growth in mice; assay type: functional, Mus musculus
[5] = molecular target: T1, Protein farnesyltransferase; experiment: Inhibition of [3H]FPP incorporation into biotinylated laminB peptide by farnesyl transferase at 0.1 uM; assay type: protein-complex assay; how it was run: as §1
Homo sapiens = species on record: Homo sapiens; experiment: Compound tested for metabolism and expressed as percentage of parent drug remaining after 120 min incubation with human liver microsomes.; assay type: functional, organism-based
NIH3T3 [6] = experiment: as §2; assay type: functional, Mus musculus; remark: listed apart in the source
How it was run: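 Mice were inoculated with T24 NIH 3T3 cells. Dosing at 25 mg/kg was oral, once daily, starting 2 days after tumour inoculation. Tumour growth was assessed 17 days after administration and is reported as percentage inhibition of tumour weight.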

[7] = molecular target: T1, Protein farnesyltransferase; experiment: Inhibition of [3H]FPP incorporation into biotinylated laminB peptide by farnesyl transferase 0.1 uM; assay type: protein-complex assay; how it was run: as §1
NIH3T3 [8] = experiment: In vivo inhibition of T24H-ras NIH3T3 tumor growth in mice (Not significant); assay type: functional, organism-based; settings: Mus musculus
[9] = molecular target: T2, Geranylgeranyl transferase type I; experiment: Inhibition of Geranylgeranylprotein transferase-I catalyzed incorporation of [3H]GGPP into biotinYRASNRSCAIL peptide at 10 uM; assay type: protein-complex assay

Structure (SMILES)	pIC50 [1]	pIC50 (NIH3T3 [3]; nih3t3)	pIC50 (NIH3T3 [3]; Mus musculus, NIH3T3)	further results
Cn1cncc1C(N)(c1ccc(Cl)cc1)c1ccc2c(c1)c(-c1cccc(Cl)c1)nc1nnnn12 (stereo in doubt; 43a) [listing 1 of 2 here]	9.22	8.00		pIC50 [2]: < 6.00; Inhibition (NIH3T3 [4]): 66%
Cn1cncc1C(N)(c1ccc(Cl)cc1)c1ccc2c(c1)c(-c1cccc(Cl)c1)cc1nncn12 (stereo unspecified)				inhibition [5]: 65%
Cn1cncc1[C@@](N)(c1ccc(Cl)cc1)c1ccc2c(c1)c(-c1cccc(Cl)c1)cc(=O)n2C [TIPIFARNIB]	9.05			Metabolism (Homo sapiens): 66%; Inhibition (NIH3T3 [6]): 37%
Cn1cncc1C(N)(c1ccc(Cl)cc1)c1ccc2c(c1)c(-c1cccc(Cl)c1)nc1nnnn12 (stereo in doubt; 43b)	7.66	6.97		
Cn1cncc1C(N)(c1ccc(Cl)cc1)c1ccc2c(c1)c(-c1cccc(Cl)c1)cc1cnnn12 (stereo unspecified)				inhibition [7]: 68%
Cc1nnc2cc(-c3cccc(Cl)c3)c3cc(C(N)(c4ccc(Cl)cc4)c4cncn4C)ccc3n12 (stereo unspecified)	8.82		7.76	inhibition (NIH3T3 [8]): inactive
Cn1cncc1C(N)(c1ccc(Cl)cc1)c1ccc2c(c1)c(-c1cccc(Cl)c1)cc1nnnn12 (stereo in doubt; 24a)		< 6.30		Inhibition [1]: 36%; Inhibition [9]: 55%
Cn1cncc1C(N)(c1ccc(Cl)cc1)c1ccc2c(c1)c(-c1cccc(Cl)c1)nc1nncn12 (stereo unspecified)	8.52		6.73	
Cn1cncc1C(N)(c1ccc(Cl)cc1)c1ccc2c(c1)c(-c1cccc(Cl)c1)cc1nnnn12 (stereo in doubt; 24b) [listing 1 of 2 here]	8.77	7.70		pIC50 [2]: 7.09
Cn1cncc1C(N)(c1ccc(Cl)cc1)c1ccc2c(c1)c(-c1cccc(Cl)c1)cc1nnc(-c3ccccc3)n12 (stereo unspecified)			6.52	inhibition [7]: 60%
Cn1cncc1C(N)(c1ccc(Cl)cc1)c1ccc2c(c1)c(-c1cccc(Cl)c1)cc1nccn12 (stereo unspecified)	8.15		7.55	
Cn1cncc1C(N)(c1ccc(Cl)cc1)c1ccc2c(c1)c(-c1cccc(Cl)c1)cc1nnnn12 (stereo in doubt; 24b) [listing 2 of 2 here]				inhibition (NIH3T3 [8]): inactive
Cn1cncc1C(N)(c1ccc(Cl)cc1)c1ccc2c(c1)c(-c1cccc(Cl)c1)nc1nnnn12 (stereo in doubt; 43)	8.60	7.92		pIC50 [2]: 6.34
Cn1cncc1C(N)(c1ccc(Cl)cc1)c1ccc2c(c1)c(-c1cccc(Cl)c1)nc1nccn12 (stereo unspecified)	8.30		7.06	
Cn1cncc1C(N)(c1ccc(Cl)cc1)c1ccc2c(c1)c(-c1cccc(Cl)c1)cc1nnnn12 (stereo in doubt; 24)	8.46	7.26		pIC50 [2]: 6.75
Cn1cncc1C(N)(c1ccc(Cl)cc1)c1ccc2c(c1)c(-c1cccc(Cl)c1)nc1nnnn12 (stereo in doubt; 43a) [listing 2 of 2 here]				Metabolism (Homo sapiens): 97%
